Measurements from ChEMBL document CHEMBL3272319, “Alkyl streptozotocin analogues with improved biological activities” (J Med Chem, 1976).

Key:
Mus musculus [1] = assay: Ratio of compound LD10 to streptozotocin LD10 for JCL-ICR mouse; type: ADME, organism-based; conditions: in vivo
[2] = Ratio of compound LD50 to streptozotocin LD50 for JCL-ICR mouse; type: ADME, organism-based; conditions: in vivo
Mus musculus [3] = assay: Toxicity in BDF1 mouse allografted with mouse L1210 cells assessed as mortality at 50 mg/kg, ip qd for 5 days; type: organism-based; set-up: dose 50 mg/kg, route intraperitoneal; conditions: in vivo, 120 h
Procedure, shortened: (§1)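 L1210 (1 × 10^5 cells) implanted into BDF1 mice, six per group; compound in saline ip once daily days 1-5; effect read as % increase in life span, ILS = [(treated life span/control life span) − 1] × 100.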

[4] = (§2) Acute toxicity in ip dosed JCL-ICR mouse assessed as animal death; type: organism-based; conditions: JCL-ICR, in vivo
Procedure, shortened: (§3)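 Groups of ten female JCL-ICR mice given single ip dose in physiological saline; deaths followed over 7 days; LD50 (and LD10) derived by Litchfield–Wilcoxon method.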

Mus musculus [5] = assay: as §2; type: organism-based; conditions: in vivo; procedure, shortened: as §3
Ehrlich [6] = assay: Antitumor activity against mouse EAC allografted in ICR mouse assessed as tumor growth at 150 mg/kg, ip qd for 5 days measured on day 7 relative to control; type: functional; conditions: route intraperitoneal
Procedure, shortened: (§4)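 Ehrlich ascites carcinoma (1 × 10^7 cells) implanted into ICR mice, six per group. Drug in saline ip, qd days 1–5. Mice killed day 7. Total packed cell volume = ascites volume × % packed cell volume; T/C % = TPCV treated/control × 100. Activity graded from T/C.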

Rattus norvegicus [7] = assay: Diabetogenic activity in iv dosed Wistar rat assessed as increase in blood sugar level administered as single dose by glucose oxidase method; type: ADME, organism-based; conditions: in vivo
Procedure, shortened: (§5)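 Male Wistar rats, about 200 g, five per group, fasted 16 h. Single iv dose into the femoral vein in physiological saline, equimolar across compounds. Caudal-vein blood sampled at set times over 24 h. Sugar measured by glucose oxidase.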

L1210 [8] = assay: Antitumor activity against mouse L1210 cells allografted in BDF1 mouse assessed as increase in host lifespan at 50 mg/kg, ip qd for 5 days relative to control; type: functional; conditions: 120 h, route intraperitoneal; procedure, shortened: as §1
[9] = Antitumor activity against mouse S180A allografted in ICR mouse assessed as tumor growth at 50 mg/kg, ip qd for 5 days measured on day 7 relative to control; type: functional; conditions: route intraperitoneal
Procedure, shortened: (§6)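 Ascites Sarcoma 180 (1 × 10^7 cells) implanted into ICR mice, six animals per group. Five daily ip injections in saline (days 1–5). Sacrificed day 7. T/C % computed from total packed cell volume (ascites volume × PCV) vs controls. Grades: 100-66 = -, 65-41 = +, 40-11 = ++, 10-0 = +++.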

Mus musculus [10] = assay: Toxicity in ICR mouse allografted with mouse S180A assessed as mortality at 50 mg/kg, ip qd for 5 days; type: organism-based; set-up: dose 50 mg/kg, route intraperitoneal; conditions: in vivo, 120 h
Procedure, shortened: (§7)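 Ascites Sarcoma 180 (1 × 10^7 cells) implanted into ICR mice, six per group; compound in saline ip once daily days 1-5; sacrifice on day 7; total packed cell volume (ascites volume × PCV) compared with controls as T/C %; mortality recorded.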

Mus musculus [11] = assay: Toxicity in ICR mouse allografted with mouse EAC assessed as mortality at 150 mg/kg, ip qd for 5 days; type: organism-based; set-up: dose 150 mg/kg, route intraperitoneal; conditions: in vivo, 120 h
Procedure, shortened: (§8)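 Ehrlich ascites carcinoma (1 × 10^7 cells) implanted into ICR mice, six per group; compound ip daily for 5 days; mice sacrificed day 7; tumour burden as total packed cell volume (ascites volume × PCV), T/C % vs controls; mortality recorded.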

Mus musculus [12] = assay: Toxicity in BDF1 mouse allografted with mouse L1210 cells assessed as mortality at 100 mg/kg, ip qd for 5 days; type: organism-based; set-up: dose 100 mg/kg, route intraperitoneal; conditions: in vivo, 120 h; procedure, shortened: as §1
L1210 [13] = assay: Antitumor activity against mouse L1210 cells allografted in BDF1 mouse assessed as increase in host lifespan at 100 mg/kg, ip qd for 5 days relative to control; type: functional; conditions: 120 h, route intraperitoneal; procedure, shortened: as §1
Ehrlich [14] = assay: Antitumor activity against mouse EAC allografted in ICR mouse assessed as tumor growth at 125 mg/kg, ip qd for 5 days measured on day 7 relative to control; type: functional; conditions: route intraperitoneal; procedure, shortened: as §4
Mus musculus [15] = assay: Toxicity in ICR mouse allografted with mouse EAC assessed as mortality at 125 mg/kg, ip qd for 5 days; type: organism-based; set-up: dose 125 mg/kg, route intraperitoneal; conditions: in vivo, 120 h; procedure, shortened: as §8
Escherichia coli = assay: Antibacterial activity against Escherichia coli NIHJ JC-2 assessed as growth inhibition after 18 hrs by broth dilution method; type: functional; conditions: NIHJ JC-2, 18 h
Procedure, shortened: (§9)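 Twofold serial dilutions in heart infusion broth. Inoculum was a 24-h heart infusion broth culture diluted 100-fold in physiological saline. Tubes incubated 30 °C for 18 h; the table footnote gives 32 °C for 24 h. MIC in µg/ml is the lowest level giving complete growth inhibition.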

Enterococcus faecalis = assay: Antibacterial activity against Streptococcus faecalis ATCC 10541 assessed as growth inhibition after 18 hrs by broth dilution method; type: functional; conditions: ATCC 10541, 18 h; procedure, shortened: as §9
Shigella sonnei = assay: Antibacterial activity against Shigella sonnei assessed as growth inhibition after 18 hrs by broth dilution method; type: functional; procedure, shortened: as §9
[16] = Antitumor activity against mouse S180A allografted in ICR mouse assessed as tumor growth at 25 mg/kg, ip qd for 5 days measured on day 7 relative to control; type: functional; conditions: route intraperitoneal; procedure, shortened: as §6
Rattus norvegicus [17] = assay: Diabetogenic activity in Wistar rat assessed as increase in blood sugar level at 71.4 mg/kg, iv administered as single dose by glucose oxidase method; type: ADME, organism-based; set-up: dose 71.4 mg/kg, route intravenous; conditions: in vivo; procedure, shortened: as §5
Mus musculus [18] = assay: Toxicity in ICR mouse allografted with mouse S180A assessed as mortality at 25 mg/kg, ip qd for 5 days; type: organism-based; set-up: dose 25 mg/kg, route intraperitoneal; conditions: in vivo, 120 h; procedure, shortened: as §7
Salmonella typhi = assay: Antibacterial activity against Salmonella typhi IFM 3020 assessed as growth inhibition after 18 hrs by broth dilution method; type: functional, Salmonella enterica subsp. enterica serovar Typhi; conditions: Salmonella enterica, IFM 3020, 18 h
Procedure, shortened: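 Twofold serial dilutions in heart infusion broth; inoculum from 24 h heart infusion broth culture diluted 100-fold in physiological saline; tubes incubated 30 °C for 18 h; MIC (µg/ml) = lowest level giving complete growth inhibition.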

Klebsiella pneumoniae = assay: Antibacterial activity against Klebsiella pneumoniae ATCC 10031 assessed as growth inhibition after 18 hrs by broth dilution method; type: functional; conditions: ATCC 10031, 18 h; procedure, shortened: as §9
Bacillus subtilis = assay: Antibacterial activity against Bacillus subtilis ATCC 6633 assessed as growth inhibition after 18 hrs by broth dilution method; type: functional; conditions: ATCC 6633, 18 h; procedure, shortened: as §9
Proteus vulgaris = assay: Antibacterial activity against Proteus vulgaris AHU 1469 assessed as growth inhibition after 18 hrs by broth dilution method; type: functional; conditions: AHU 1469, 18 h; procedure, shortened: as §9
Micrococcus luteus = assay: Antibacterial activity against Sarcina lutea ATCC 9341 assessed as growth inhibition after 18 hrs by broth dilution method; type: functional; conditions: ATCC 9341, 18 h; procedure, shortened: as §9
Pseudomonas fluorescens = assay: Antibacterial activity against Pseudomonas fluorescens NIHJ B-254 assessed as growth inhibition after 18 hrs by broth dilution method; type: functional; conditions: NIHJ B-254, 18 h; procedure, shortened: as §9
Staphylococcus aureus = assay: Antibacterial activity against Staphylococcus aureus FDA 209P JC-1 assessed as growth inhibition after 18 hrs by broth dilution method; type: functional; conditions: FDA 209P JC-1, 18 h; procedure, shortened: as §9

Row | Compound | Ratio (Mus musculus [1]) | selectivity ratio [2] | LD50 [4] [mg/kg] | LD10 (Mus musculus [5]) [mg/kg] | Activity (Rattus norvegicus [7]) | T/C [9] [%] | Activity (Mus musculus [10]) | Activity (Mus musculus [12]) | ILS at 100 mg/kg (L1210 [13]) [%] | T/C (Ehrlich [14]) [%] | Activity (Mus musculus [15]) | other results
1 | CCCCO[C@H]1O[C@H](CO)[C@@H](O)[C@H](O)[C@H]1NC(=O)N(C)N=O | 2 | 2 | 2000 | 1200 | Non-toxic | 20 | Non-toxic | – | – | – | – | Activity (Mus musculus [3]): Non-toxic; T/C (Ehrlich [6]): 16%; ILS at 50 mg/kg (L1210 [8]): 30%; Activity (Mus musculus [11]): Non-toxic
2 | CCO[C@@H]1O[C@H](CO)[C@@H](O)[C@H](O)[C@H]1NC(=O)N(CC)N=O | – | – | – | – | Non-toxic | 59 | Non-toxic | Non-toxic | 10 | – | – | –
3 | CCCN(N=O)C(=O)N[C@H]1[C@@H](OC)O[C@H](CO)[C@@H](O)[C@@H]1O | – | – | – | – | Non-toxic | 55 | Non-toxic | – | – | 61 | Non-toxic | –
4 | CCO[C@H]1O[C@H](CO)[C@@H](O)[C@H](O)[C@H]1NC(=O)N(CC)N=O | – | – | – | – | Non-toxic | 63 | Non-toxic | Non-toxic | 14 | 60 | Non-toxic | –
5 | CCCCO[C@H]1O[C@H](CO)[C@@H](O)[C@H](O)[C@H]1NC(=O)N(CCCC)N=O | 2 | 2 | 660 | 410 | Non-toxic | 80 | Non-toxic | – | – | 53 | Non-toxic | –
6 | CCO[C@@H]1O[C@H](CO)[C@@H](O)[C@H](O)[C@H]1NC(=O)N(C)N=O | 2 | 2 | 2050 | 1550 | – | – | – | – | – | – | – | MIC (Escherichia coli): > 1000 µg/mL; MIC (Enterococcus faecalis): > 1000 µg/mL; MIC (Shigella sonnei): > 1000 µg/mL; T/C [16]: 37%; Activity (Rattus norvegicus [17]): Non-toxic; Activity (Mus musculus [18]): Non-toxic; MIC (Salmonella typhi): > 1000 µg/mL; MIC (Klebsiella pneumoniae): > 1000 µg/mL; MIC (Bacillus subtilis): > 1000 µg/mL; MIC (Proteus vulgaris): > 1000 µg/mL; MIC (Micrococcus luteus): > 1000 µg/mL; MIC (Pseudomonas fluorescens): > 1000 µg/mL; MIC (Staphylococcus aureus): > 1000 µg/mL
